ChEMBL document CHEMBL5058577, “EUbOPEN Chemogenomics Library 2 (Multiplex)” (2022)

Test system: HEK-293T
Test: Multiplex assay against HEK293T
Type: toxicity, cell-based
Conditions: human
Outline: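 Four dyes were applied at seeding to live cells: Hoechst33342, BioTracker Green Microtubule Cytoskeleton Dye, MitoTracker Red and Annexin V Alexa Fluor 680. Imaging after compound addition used a CQ1 microscope at 37°C and 5% CO2. CellPathfinder machine-learning gating then sorted cells into Hoechst high-intensity objects or normal cells, normal cells into healthy, pyknosed or fragmented nuclei, and pyknosed cells into mitotic or apoptotic, with tubulin, mitochondrial-mass and membrane-permeability phenotypes given as per cents of healthy-nucleus cells.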

[1] = 12 h, 1 µM, compound concentration 1 uM, replicate 1
[2] = 12 h, 1 µM, compound concentration 1 uM, replicate 2
[3] = 12 h, 10 µM, compound concentration 10 uM, replicate 1
[4] = 12 h, 10 µM, compound concentration 10 uM, replicate 2
[5] = 24 h, 1 µM, compound concentration 1 uM, replicate 1
[6] = 24 h, 1 µM, compound concentration 1 uM, replicate 2
[7] = 24 h, 10 µM, compound concentration 10 uM, replicate 1
[8] = 24 h, 10 µM, compound concentration 10 uM, replicate 2
[9] = 48 h, 1 µM, compound concentration 1 uM, replicate 1
[10] = 48 h, 1 µM, compound concentration 1 uM, replicate 2
[11] = 48 h, 10 µM, compound concentration 10 uM, replicate 1
[12] = 48 h, 10 µM, compound concentration 10 uM, replicate 2

C[C@@H]1C[C@H]2[C@@H]3CCC4=CC(=O)C=C[C@]4(C)[C@@]3(F)[C@@H](O)C[C@]2(C)[C@@]1(O)C(=O)CO [DEXAMETHASONE]
Population Apoptotic (%) [1]: 37% | Population Fragmented Nuclei (%) [1]: 8% | Population Healthy Nuclei (%) [1]: 78% | Population Hoechst High Intensity Objects (%) [1]: 2% | Population Membrane Permeable-Phenotype (%) [1]: 1% | Population Mitochondria Different-Phenotype (%) [1]: 45% | Population Mitotic Cells (%) [1]: 62% | Population Normal (%) [1]: 97% | Population Pyknosed Nuclei (%) [1]: 12% | Population Tubulin-Different-Phenotype (%) [1]: 24% | Total Cell Count [1]: 420 | Population Apoptotic (%) [2]: 53% | Population Fragmented Nuclei (%) [2]: 7% | Population Healthy Nuclei (%) [2]: 80% | Population Hoechst High Intensity Objects (%) [2]: 8% | Population Membrane Permeable-Phenotype (%) [2]: 0% | Population Mitochondria Different-Phenotype (%) [2]: 62% | Population Mitotic Cells (%) [2]: 46% | Population Normal (%) [2]: 91% | Population Tubulin-Different-Phenotype (%) [2]: 26% | Total Cell Count [2]: 372 | Population Apoptotic (%) [3]: 37% | Population Fragmented Nuclei (%) [3]: 7% | Population Healthy Nuclei (%) [3]: 79% | Population Hoechst High Intensity Objects (%) [3]: 6% | Population Membrane Permeable-Phenotype (%) [3]: 0% | Population Mitochondria Different-Phenotype (%) [3]: 44% | Population Mitotic Cells (%) [3]: 62% | Population Normal (%) [3]: 93% | Population Pyknosed Nuclei (%) [3]: 13% | Population Tubulin-Different-Phenotype (%) [3]: 33% | Total Cell Count [3]: 374 | Population Apoptotic (%) [4]: 44% | Population Fragmented Nuclei (%) [4]: 5% | Population Healthy Nuclei (%) [4]: 81% | Population Hoechst High Intensity Objects (%) [4]: 14% | Population Mitochondria Different-Phenotype (%) [4]: 69% | Population Mitotic Cells (%) [4]: 55% | Population Normal (%) [4]: 85% | Population Tubulin-Different-Phenotype (%) [4]: 39% | Total Cell Count [4]: 436 | Population Apoptotic (%) [5]: 31% | Population Fragmented Nuclei (%) [5]: 9% | Population Healthy Nuclei (%) [5]: 78% | Population Hoechst High Intensity Objects (%) [5]: 4% | Population Membrane Permeable-Phenotype (%) [5]: 0% | Population Mitochondria Different-Phenotype (%) [5]: 30% | Population Mitotic Cells (%) [5]: 68% | Population Normal (%) [5]: 95% | Population Pyknosed Nuclei (%) [5]: 12% | Population Tubulin-Different-Phenotype (%) [5]: 17% | Total Cell Count [5]: 569 | Population Apoptotic (%) [6]: 42% | Population Fragmented Nuclei (%) [6]: 12% | Population Healthy Nuclei (%) [6]: 79% | Population Hoechst High Intensity Objects (%) [6]: 7% | Population Mitochondria Different-Phenotype (%) [6]: 45% | Population Mitotic Cells (%) [6]: 57% | Population Normal (%) [6]: 92% | Population Pyknosed Nuclei (%) [6]: 8% | Total Cell Count [6]: 499 | Population Apoptotic (%) [7]: 36% | Population Fragmented Nuclei (%) [7]: 8% | Population Healthy Nuclei (%) [7]: 74% | Population Hoechst High Intensity Objects (%) [7]: 6% | Population Membrane Permeable-Phenotype (%) [7]: 0% | Population Mitochondria Different-Phenotype (%) [7]: 30% | Population Mitotic Cells (%) [7]: 63% | Population Normal (%) [7]: 93% | Population Pyknosed Nuclei (%) [7]: 16% | Population Tubulin-Different-Phenotype (%) [7]: 29% | Total Cell Count [7]: 453 | Population Apoptotic (%) [8]: 44% | Population Fragmented Nuclei (%) [8]: 9% | Population Healthy Nuclei (%) [8]: 79% | Population Hoechst High Intensity Objects (%) [8]: 15% | Population Mitochondria Different-Phenotype (%) [8]: 43% | Population Mitotic Cells (%) [8]: 56% | Population Normal (%) [8]: 84% | Population Pyknosed Nuclei (%) [8]: 11% | Population Tubulin-Different-Phenotype (%) [8]: 22% | Total Cell Count [8]: 513 | Population Apoptotic (%) [9]: 30% | Population Fragmented Nuclei (%) [9]: 15% | Population Healthy Nuclei (%) [9]: 77% | Population Hoechst High Intensity Objects (%) [9]: 1% | Population Membrane Permeable-Phenotype (%) [9]: 1% | Population Mitochondria Different-Phenotype (%) [9]: 18% | Population Mitotic Cells (%) [9]: 69% | Population Normal (%) [9]: 98% | Population Pyknosed Nuclei (%) [9]: 7% | Population Tubulin-Different-Phenotype (%) [9]: 12% | Total Cell Count [9]: 915 | Population Apoptotic (%) [10]: 27% | Population Healthy Nuclei (%) [10]: 78% | Population Hoechst High Intensity Objects (%) [10]: 3% | Population Membrane Permeable-Phenotype (%) [10]: 0% | Population Mitochondria Different-Phenotype (%) [10]: 27% | Population Mitotic Cells (%) [10]: 72% | Population Normal (%) [10]: 96% | Population Pyknosed Nuclei (%) [10]: 6% | Population Tubulin-Different-Phenotype (%) [10]: 15% | Total Cell Count [10]: 685 | Population Apoptotic (%) [11]: 25% | Population Fragmented Nuclei (%) [11]: 15% | Population Healthy Nuclei (%) [11]: 76% | Population Hoechst High Intensity Objects (%) [11]: 3% | Population Membrane Permeable-Phenotype (%) [11]: 0% | Population Mitochondria Different-Phenotype (%) [11]: 18% | Population Mitotic Cells (%) [11]: 75% | Population Normal (%) [11]: 96% | Population Pyknosed Nuclei (%) [11]: 7% | Population Tubulin-Different-Phenotype (%) [11]: 14% | Total Cell Count [11]: 760 | Population Apoptotic (%) [12]: 50% | Population Fragmented Nuclei (%) [12]: 16% | Population Hoechst High Intensity Objects (%) [12]: 6% | Population Mitochondria Different-Phenotype (%) [12]: 28% | Population Mitotic Cells (%) [12]: 49% | Population Normal (%) [12]: 93% | Population Tubulin-Different-Phenotype (%) [12]: 19% | Total Cell Count [12]: 756

O=C(O)Cc1ccccc1Nc1c(Cl)cccc1Cl [DICLOFENAC]
Population Apoptotic (%) [1]: 36% | Population Fragmented Nuclei (%) [1]: 7% | Population Healthy Nuclei (%) [1]: 77% | Population Hoechst High Intensity Objects (%) [1]: 5% | Population Membrane Permeable-Phenotype (%) [1]: 0% | Population Mitochondria Different-Phenotype (%) [1]: 53% | Population Mitotic Cells (%) [1]: 63% | Population Normal (%) [1]: 94% | Population Pyknosed Nuclei (%) [1]: 14% | Population Tubulin-Different-Phenotype (%) [1]: 32% | Total Cell Count [1]: 376 | Population Apoptotic (%) [2]: 52% | Population Healthy Nuclei (%) [2]: 79% | Population Hoechst High Intensity Objects (%) [2]: 10% | Population Mitochondria Different-Phenotype (%) [2]: 61% | Population Mitotic Cells (%) [2]: 47% | Population Normal (%) [2]: 89% | Population Pyknosed Nuclei (%) [2]: 13% | Population Tubulin-Different-Phenotype (%) [2]: 23% | Total Cell Count [2]: 324 | Population Apoptotic (%) [3]: 30% | Population Fragmented Nuclei (%) [3]: 7% | Population Healthy Nuclei (%) [3]: 77% | Population Hoechst High Intensity Objects (%) [3]: 6% | Population Membrane Permeable-Phenotype (%) [3]: 0% | Population Mitochondria Different-Phenotype (%) [3]: 45% | Population Mitotic Cells (%) [3]: 69% | Population Normal (%) [3]: 93% | Population Pyknosed Nuclei (%) [3]: 14% | Population Tubulin-Different-Phenotype (%) [3]: 35% | Total Cell Count [3]: 480 | Population Apoptotic (%) [4]: 57% | Population Healthy Nuclei (%) [4]: 75% | Population Hoechst High Intensity Objects (%) [4]: 14% | Population Mitochondria Different-Phenotype (%) [4]: 68% | Population Mitotic Cells (%) [4]: 42% | Population Normal (%) [4]: 85% | Population Pyknosed Nuclei (%) [4]: 17% | Total Cell Count [4]: 370 | Population Apoptotic (%) [5]: 30% | Population Fragmented Nuclei (%) [5]: 7% | Population Healthy Nuclei (%) [5]: 76% | Population Hoechst High Intensity Objects (%) [5]: 3% | Population Membrane Permeable-Phenotype (%) [5]: 0% | Population Mitochondria Different-Phenotype (%) [5]: 44% | Population Mitotic Cells (%) [5]: 69% | Population Normal (%) [5]: 96% | Population Pyknosed Nuclei (%) [5]: 15% | Population Tubulin-Different-Phenotype (%) [5]: 24% | Total Cell Count [5]: 456 | Population Apoptotic (%) [6]: 45% | Population Fragmented Nuclei (%) [6]: 6% | Population Healthy Nuclei (%) [6]: 78% | Population Hoechst High Intensity Objects (%) [6]: 10% | Population Mitochondria Different-Phenotype (%) [6]: 37% | Population Mitotic Cells (%) [6]: 54% | Population Normal (%) [6]: 89% | Population Pyknosed Nuclei (%) [6]: 14% | Population Tubulin-Different-Phenotype (%) [6]: 9% | Total Cell Count [6]: 418 | Population Apoptotic (%) [7]: 25% | Population Fragmented Nuclei (%) [7]: 10% | Population Healthy Nuclei (%) [7]: 77% | Population Hoechst High Intensity Objects (%) [7]: 4% | Population Membrane Permeable-Phenotype (%) [7]: 0% | Population Mitochondria Different-Phenotype (%) [7]: 29% | Population Mitotic Cells (%) [7]: 74% | Population Normal (%) [7]: 95% | Population Pyknosed Nuclei (%) [7]: 12% | Population Tubulin-Different-Phenotype (%) [7]: 29% | Total Cell Count [7]: 650 | Population Apoptotic (%) [8]: 49% | Population Healthy Nuclei (%) [8]: 75% | Population Hoechst High Intensity Objects (%) [8]: 9% | Population Mitochondria Different-Phenotype (%) [8]: 50% | Population Mitotic Cells (%) [8]: 50% | Population Normal (%) [8]: 90% | Population Pyknosed Nuclei (%) [8]: 14% | Population Tubulin-Different-Phenotype (%) [8]: 26% | Total Cell Count [8]: 462 | Population Apoptotic (%) [9]: 23% | Population Fragmented Nuclei (%) [9]: 11% | Population Healthy Nuclei (%) [9]: 82% | Population Hoechst High Intensity Objects (%) [9]: 2% | Population Membrane Permeable-Phenotype (%) [9]: 1% | Population Mitochondria Different-Phenotype (%) [9]: 22% | Population Mitotic Cells (%) [9]: 76% | Population Normal (%) [9]: 97% | Population Pyknosed Nuclei (%) [9]: 6% | Population Tubulin-Different-Phenotype (%) [9]: 15% | Total Cell Count [9]: 730 | Population Apoptotic (%) [10]: 33% | Population Fragmented Nuclei (%) [10]: 15% | Population Healthy Nuclei (%) [10]: 79% | Population Mitochondria Different-Phenotype (%) [10]: 16% | Population Mitotic Cells (%) [10]: 66% | Population Pyknosed Nuclei (%) [10]: 4% | Population Tubulin-Different-Phenotype (%) [10]: 10% | Total Cell Count [10]: 697 | Population Apoptotic (%) [11]: 36% | Population Fragmented Nuclei (%) [11]: 12% | Population Healthy Nuclei (%) [11]: 80% | Population Hoechst High Intensity Objects (%) [11]: 3% | Population Membrane Permeable-Phenotype (%) [11]: 1% | Population Mitochondria Different-Phenotype (%) [11]: 17% | Population Mitotic Cells (%) [11]: 63% | Population Normal (%) [11]: 96% | Population Pyknosed Nuclei (%) [11]: 7% | Population Tubulin-Different-Phenotype (%) [11]: 18% | Total Cell Count [11]: 883 | Population Fragmented Nuclei (%) [12]: 16% | Population Healthy Nuclei (%) [12]: 75% | Population Hoechst High Intensity Objects (%) [12]: 4% | Population Membrane Permeable-Phenotype (%) [12]: 0% | Population Mitochondria Different-Phenotype (%) [12]: 36% | Population Normal (%) [12]: 95% | Population Tubulin-Different-Phenotype (%) [12]: 17% | Total Cell Count [12]: 649
